Compound activity (PubChem BioAssay)
TRPC6 activator: activates the mouse TRPC6 cation channel; HEK293-TRPC6 membrane potential dye fluorescence; stronger effect = higher value; B-score at 10 µM; 0.13% of 310,000 active;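 active = B-score of the integrated fluorescence ratio above library mean plus 3 SD, and starting fluorescence ratio within library mean plus 5 SD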;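 note: higher score means more depolarization so channel activation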
TRPC6 inhibitor: blocks the mouse TRPC6 cation channel | HEK293-TRPC6, membrane potential dye, ACh-evoked depolarization; stronger effect = lower value | B-score at 10 µM | AID 2553 | 1.1% of 310,000 active | Q61143;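 active = B-score under library mean minus 3 SD, initial fluorescence not abnormally high, positive integrated signal ratio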;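 note: B-score derived from integrated fluorescence ratio over the kinetic read; more negative B-score means stronger inhibition of depolarization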
TRPC4 agonist: activators of mouse TRPC4 channel; Q9QUQ5; HEK293 TRPC4beta/mu-opioid, Fluo4 calcium fluorescence; stronger effect = higher value; B-score at 10 µM; 0.49% of 310,000 active;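 active = B-score above 5 SD of library B-scores, and initial fluorescence ratio not above library mean plus 5 SD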;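 note: positive B-score marks a calcium rise read as TRPC4 activation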
Target sequence (Q9QUQ5 whole entry, looked up): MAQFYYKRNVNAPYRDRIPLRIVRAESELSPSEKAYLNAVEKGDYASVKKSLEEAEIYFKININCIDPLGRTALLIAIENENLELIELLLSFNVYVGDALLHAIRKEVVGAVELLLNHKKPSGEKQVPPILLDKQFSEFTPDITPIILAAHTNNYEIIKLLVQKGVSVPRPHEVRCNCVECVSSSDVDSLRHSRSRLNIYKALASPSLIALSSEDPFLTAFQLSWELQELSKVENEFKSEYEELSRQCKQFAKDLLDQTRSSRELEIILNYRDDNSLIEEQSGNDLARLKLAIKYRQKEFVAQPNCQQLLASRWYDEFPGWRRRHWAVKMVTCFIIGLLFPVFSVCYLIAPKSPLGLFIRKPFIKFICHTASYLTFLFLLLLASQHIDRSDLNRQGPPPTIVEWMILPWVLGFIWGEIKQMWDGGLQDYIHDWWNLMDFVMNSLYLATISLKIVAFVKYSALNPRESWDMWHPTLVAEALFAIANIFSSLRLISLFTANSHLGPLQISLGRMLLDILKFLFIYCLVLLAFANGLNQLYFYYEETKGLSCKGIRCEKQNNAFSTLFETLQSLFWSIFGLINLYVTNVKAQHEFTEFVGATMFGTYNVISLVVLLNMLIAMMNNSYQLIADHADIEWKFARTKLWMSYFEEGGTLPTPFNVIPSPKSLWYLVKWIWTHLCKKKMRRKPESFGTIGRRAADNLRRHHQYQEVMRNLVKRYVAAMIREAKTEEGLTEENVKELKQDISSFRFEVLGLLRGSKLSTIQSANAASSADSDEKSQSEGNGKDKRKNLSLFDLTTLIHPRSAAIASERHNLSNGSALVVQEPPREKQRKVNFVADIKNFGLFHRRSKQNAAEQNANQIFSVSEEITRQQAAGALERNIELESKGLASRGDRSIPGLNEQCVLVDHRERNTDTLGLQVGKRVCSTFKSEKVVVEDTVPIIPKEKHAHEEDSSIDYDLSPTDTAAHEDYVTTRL
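system = HEK293 cells stably co-expressing mouse TRPC4beta and mu-opioid receptor | schedule = Fluo4 dye loading 45 min at room temperature, 110 s recording | measure = B-scored integrated calcium fluorescence ratio | signal = Fluo4 calcium-sensitive dye fluorescence, kinetic, 1 Hz baseline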
TRPC4 block: blocks the mouse TRPC4 cation channel; Q9QUQ5; HEK293 TRPC4beta/mu-opioid, DAMGO-evoked Fluo4 calcium flux; stronger effect = lower value; B-score at 10 µM; 0.39% of 300,000 active; AID 2247;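 active = B-score over 3 SD under the library average, no early fluorescence shift, positive overall ratio signal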
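Material: HEK293 cells with stable TRPC4beta plus mu-opioid receptor expression; probe or stimulus: DAMGO in two steps, submaximal then maximal; technique: Fluo4 calcium fluorescence by kinetic imaging, 5 s 1 Hz baseline; measure: integrated fluorescence ratio relative to baseline, converted to per-well B score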
TRPC4 PAM: allosterically enhances the mouse TRPC4 cation channel | Q9QUQ5 | HEK293 TRPC4beta/mu-opioid, DAMGO EC20, Fluo-4 Ca2+ flux; stronger effect = higher value | B-score at 10 µM | 0.42% of 310,000 active | AID 2227;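 active = B-score of calcium response area above 5 SD of library B-scores, with initial fluorescence ratio within 5 SD of library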
TRPC4 spec 2: mouse TRPC4 off-target activity of TRPC6 inhibitors, second screen. shares compounds with TRPC6 inhibitor. HEK293 TRPC4/MOR, membrane potential dye fluorescence; channel activated by saturating DAMGO dose. inhibition, % at 10 µM. 42% of 920 active. AID 2776;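 active = compounds whose fluorescence signal differed from control wells by over 3 SD, either direction, in both duplicate plates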
TRPC4 spec: mouse TRPC4 off-target activity of TRPC6 inhibitors | shares compounds with TRPC6 inhibitor | HEK293 TRPC4/mu-opioid, membrane potential fluorescence | activity change, negative = inhibition, % at 10 µM | 61% of 920 active | AID 2777;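 active = rise or fall in signal beyond 3 SD of buffer-only wells in both replicate plates, either sign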;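 note: integrated kinetic ratio of fluorescence range over baseline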
HEK293 MPD ctr 2-1: second counter-screen for TRPC6 inhibitors: parental HEK293 cells. shares compounds with TRPC6 inhibitor. parental HEK293 membrane potential dye fluorescence; maximal acetylcholine challenge after compound addition. signal change vs control, % at 10 µM. 31% of 920 active. AID 2779;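 active = membrane potential signal moving either way by over 3 SD of the maximum-effect control, in both duplicate plates, meaning non-specific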
HEK293 MPD ctr-1: checks TRPC6 inhibitor effects in parental HEK293 cells; shares compounds with TRPC6 inhibitor; membrane potential signal change, % at 10 µM; parental HEK293 membrane potential dye fluorescence; 60% of 920 active;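 active = membrane potential signal shifting up or down by more than 3 SD of buffer-only wells, on both duplicate plates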
HEK293 MPD ctr-2: parental HEK293 nonspecific activity of TRPC6 modulators | membrane potential dye fluorescence | shares compounds with TRPC6 inhibitor | 51% of 2,400 active | membrane potential signal change, % at 10 µM;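 active = membrane potential signal moves up or down beyond 5 SD from buffer-only wells, on both duplicate plates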
HEK293 MPD ctr 2-2: parental HEK293 nonspecific activity of TRPC6 modulators, second screen. membrane potential dye fluorescence; after compound, maximal acetylcholine stimulation. shares compounds with TRPC6 inhibitor. 14% of 2,400 active. inhibition, % at 10 µM;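 active = membrane potential signal drops by more than 5 SD from the mean control signal, in both duplicate plates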
TRPC4/MOR mod: selectivity of TRPC6 modulators against mouse TRPC4 | HEK293 TRPC4/mu-opioid, membrane potential fluorescence | percent change from control (negative = decrease, positive = increase), % at 10 µM | shares compounds with TRPC6 inhibitor | AID 488927 | 69% of 2,400 active;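 active = membrane potential signal moved up or down beyond 5 SD of buffer control wells, in both duplicate plates, actives on both sides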
TRPC4/MOR inh 2: mouse TRPC4 off-target activity of TRPC6 modulators, second screen; HEK293 TRPC4/mu-opioid, membrane potential dye fluorescence; stimulated with maximal-effect DAMGO; shares compounds with TRPC6 inhibitor; 55% of 2,400 active; inhibition, % at 10 µM; AID 488928;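 active = drop in membrane potential signal beyond 5 SD of the control wells in both duplicate plates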;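 note: TRPC4 counter screen for TRPC6 hits run under conditions tuned for TRPC6 not TRPC4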
TRPC6 inh conf: confirmation of mouse TRPC6 inhibitors; 43% of 3,300 active; HEK293-TRPC6, membrane potential dye, ACh-evoked depolarization; AID 488960; inhibition, % at 10 µM; shares compounds with TRPC6 inhibitor;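 active = fluorescence ratio falls more than 5 SD below the full-stimulation control mean, in both duplicate runs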;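 note: integrated fluorescence ratio of peak minus minimum over baseline after agonist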
TRPC6 act conf: confirmation of mouse TRPC6 activators. activation, % at 10 µM. HEK293-TRPC6 membrane potential dye fluorescence, FDSS. AID 488961. shares compounds with TRPC6 inhibitor. 11% of 2,800 active;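 active = ratio signal rise beyond 5 SD above unstimulated control wells' mean, seen in both duplicate runs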
Hits are given with their value; – = inactive; · = no result shown; + = active, no number. An excerpt weighted towards active compounds, which were near 2.3% of everything screened.

SMILES	TRPC6 activator	TRPC6 inhibitor	TRPC4 agonist	TRPC4 block	TRPC4 PAM	HEK293 MPD ctr-2	HEK293 MPD ctr 2-2	TRPC4/MOR mod	TRPC4/MOR inh 2	TRPC6 inh conf	TRPC6 act conf	others
CC1Cc2ccccc2N1S(=O)(=O)c1cccc(C(=O)N2CCN(c3ncccn3)CC2)c1 (stereo unspecified)	20.9	–	–	–	–	130.0%	–	86.5%	85.5%	·	173.5%
NCCC(=O)N1c2ccccc2Sc2ccccc21	–	–	–	–	–	·	·	·	·	·	·
Nc1c(C(=O)N2CCOCC2)oc2ccccc12	–	-5.4	–	–	–	–	–	–	–	–	–
CC(C)C1Oc2ccccc2N(CC(=O)NC2CCCCC2)C1=O (stereo unspecified)	–	–	–	–	–	·	·	·	·	·	·
O=c1cc(-c2ccc(Cl)c(Cl)c2)[nH][nH]1	–	-5.14	–	–	–	–	–	–	–	–	–
Cc1ccc(C(=O)NCCCNCCCNC(=O)c2ccc(C)nc2)cn1	–	–	–	–	–	·	·	·	·	·	·
O=C(CN1CCN(S(=O)(=O)c2ccc(F)cc2)CC1)Nc1ccc(Cl)cn1	–	–	–	–	–	·	·	·	·	·	·
Fc1ccc(COc2ccccc2CNCc2ccncc2)cc1	–	–	–	–	–	·	·	·	·	·	·
CN(C)C(=O)C(CCN1CCC(O)(c2ccc(Cl)cc2)CC1)(c1ccccc1)c1ccccc1	–	-5.4	50	–	–	115%	–	78%	112%	61%	·
CN(NS(=O)(=O)c1ccc(Cl)cc1)c1nc(C(F)(F)F)nc2ccccc12	–	-5.6	–	–	–	–	–	–	–	–	–
Cc1cc(=O)oc2c3c4c(cc12)OCCN4CCC3	–	–	–	–	–	·	·	·	·	·	·
N#CCCn1cc(C(=O)Nc2ccccn2)c(-c2ccccc2)n1	–	–	–	–	–	·	·	·	·	·	·
COc1cccc(NS(=O)(=O)NC(=O)c2cn(C)c3ccccc23)c1	–	–	–	–	–	·	·	·	·	·	·
CC(Nc1nc(-c2ccccc2)nc2ccccc12)c1ccccc1 (stereo unspecified)	–	-7.3	–	–	–	·	·	·	·	–	–	TRPC4 spec 2=–;TRPC4 spec=-9.5%;HEK293 MPD ctr 2-1=–;HEK293 MPD ctr-1=–
COc1ccc2nc(N(CCN(C)C)C(=O)c3ccc4c(c3)OCCO4)sc2c1	–	-5.1	–	–	–	–	–	-24%	72%	64%	–
CCOC(=O)N1CCN(C(=O)c2cccc(S(=O)(=O)Nc3ccc(Br)cc3)c2)CC1	–	-8.97	–	–	–	·	·	·	·	–	·	TRPC4 spec 2=–;TRPC4 spec=–;HEK293 MPD ctr 2-1=251.5%;HEK293 MPD ctr-1=–
Clc1ccc(SCCCCN2CCNCC2)cc1	–	-7.5	–	–	14	·	·	·	·	–	–	TRPC4 spec 2=67%;TRPC4 spec=–;HEK293 MPD ctr 2-1=–;HEK293 MPD ctr-1=2.5%
CSCC(C)N1CCC(CO)(CCc2ccccc2)CC1 (stereo unspecified)	–	–	–	–	–	·	·	·	·	·	·
CCN(CC)CCCNc1nc(-c2ccccc2)nc2ccccc12	–	-8.8	–	–	–	·	·	·	·	76%	–	TRPC4 spec 2=40%;TRPC4 spec=-27%;HEK293 MPD ctr 2-1=35%;HEK293 MPD ctr-1=-355%
Cc1ccc2c(CN3CCN(S(=O)(=O)c4ccc5c(c4)OCCO5)CC3)cc(=O)oc2c1C	–	-5.61	–	–	–	–	–	–	–	–	–
O=P(C(=NCCO)NO)(N1CCOCC1)N1CCOCC1	–	–	–	–	–	·	·	·	·	·	·
CCN(CC)CCN(C(=O)C1=COCCO1)c1nc2cc3c(cc2s1)OCO3	–	-6.8	–	–	–	·	·	·	·	–	–	TRPC4 spec 2=52%;TRPC4 spec=-22%;HEK293 MPD ctr 2-1=–;HEK293 MPD ctr-1=-184%
Cc1cc(NCCO)c2cc(O)ccc2n1	–	-7.8	–	–	–	-252%	–	-47%	38%	54%	–
Clc1ccc(CNC2CCN(Cc3ccccc3)CC2)cc1	–	-6	–	–	–	–	–	–	55%	–	·
Cc1ccc(Cl)cc1NC(=O)CCC(=O)O	–	–	–	–	–	·	·	·	·	·	·
SMILES	TRPC6 activator	TRPC6 inhibitor	TRPC4 agonist	TRPC4 block	TRPC4 PAM	HEK293 MPD ctr-2	HEK293 MPD ctr 2-2	TRPC4/MOR mod	TRPC4/MOR inh 2	TRPC6 inh conf	TRPC6 act conf	others
Cc1cc(OCC(=O)NC2CCN(Cc3ccccc3)CC2)c2c(C)cc(=O)oc2c1	–	-6.14	–	–	–	-82.0%	–	-26.0%	–	–	–
COc1ccc(C2CC2/C(=N/O)c2ccccn2)cc1 (stereo unspecified)	–	–	–	–	–	·	·	·	·	·	·
CC(C)c1cc(=O)oc2c3c4c(cc12)CCCN4CCC3	–	-5.2	–	–	–	640%	–	-127%	39%	–	–
Cc1ccccc1OCCCc1c(C)n[nH]c1C	–	–	–	·	–	·	·	·	·	·	·
Cc1cccc(C)c1NC(=O)c1cccnc1	–	-6.3	–	–	–	–	–	–	–	–	–
O=[N+]([O-])c1c(Nc2ccc(O)cc2)cc(Cl)c2nonc12	–	–	–	–	–	·	·	·	·	·	·
